Key:
OVCAR-3 = assay: Antiproliferative activity against human OVCAR3 cells after 2 days by spectrophotometric analysis; format: functional; details: OVCAR-3, 48 h
Procedure, shortened: (§1)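 Cells from ATCC were kept in RPMI 1640 with 5% FBS. They were exposed to graded concentrations in DMSO/RPMI for 48 h at 37 C under 5% CO2, then fixed with 50% trichloroacetic acid. Cellular protein was read at 540 nm at time zero and at 48 h, with and without compound. TGI (100% growth inhibition) was taken from the concentration-response curve.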

A549 = assay: Antiproliferative activity against human A549 cells after 2 days by spectrophotometric analysis; format: functional; details: A549, 48 h
HeLa = assay: Antiproliferative activity against human HeLa cells after 2 days by spectrophotometric analysis; format: functional; details: 48 h; procedure, shortened: as §1
U-87 MG = assay: Antiproliferative activity against human U87MG cells after 2 days by spectrophotometric analysis; format: functional, U-87MG ATCC; details: 48 h
HepG2 = assay: Antiproliferative activity against human HepG2 cells after 2 days by spectrophotometric analysis; format: functional; details: HepG2, 48 h
[1] = target: T1, Tyrosine-protein kinase receptor UFO (Homo sapiens, UniProt P30530); assay: Inhibition of N-terminal His-tagged recombinant human AXL (473 to end amino acids) expressed by baculovirus in Sf9 cells using axltide substrate and ATP by ADP-Glo luminescence assay
T1 sequence (P30530 whole entry): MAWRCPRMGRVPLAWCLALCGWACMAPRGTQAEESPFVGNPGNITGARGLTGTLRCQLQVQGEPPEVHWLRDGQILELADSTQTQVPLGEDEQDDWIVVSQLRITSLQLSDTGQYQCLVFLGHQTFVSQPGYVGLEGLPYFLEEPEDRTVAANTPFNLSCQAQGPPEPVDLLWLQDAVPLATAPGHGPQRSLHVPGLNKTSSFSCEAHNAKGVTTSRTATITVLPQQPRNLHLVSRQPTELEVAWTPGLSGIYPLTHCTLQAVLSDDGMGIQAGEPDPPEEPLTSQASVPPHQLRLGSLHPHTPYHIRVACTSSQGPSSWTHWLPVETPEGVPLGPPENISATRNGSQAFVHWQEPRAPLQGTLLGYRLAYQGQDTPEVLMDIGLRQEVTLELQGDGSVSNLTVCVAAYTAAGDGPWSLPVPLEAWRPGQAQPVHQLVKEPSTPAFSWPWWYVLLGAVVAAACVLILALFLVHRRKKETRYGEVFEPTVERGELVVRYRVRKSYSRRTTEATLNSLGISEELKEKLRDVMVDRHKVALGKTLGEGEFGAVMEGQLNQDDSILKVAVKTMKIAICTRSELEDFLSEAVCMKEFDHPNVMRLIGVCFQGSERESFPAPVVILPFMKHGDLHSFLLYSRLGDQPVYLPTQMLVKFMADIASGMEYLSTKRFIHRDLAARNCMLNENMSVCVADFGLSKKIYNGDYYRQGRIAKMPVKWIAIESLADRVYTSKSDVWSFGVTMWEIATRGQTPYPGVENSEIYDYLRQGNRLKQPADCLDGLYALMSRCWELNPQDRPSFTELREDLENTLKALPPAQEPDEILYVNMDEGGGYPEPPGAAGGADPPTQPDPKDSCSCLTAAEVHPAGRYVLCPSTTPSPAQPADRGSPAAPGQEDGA

SMILES | GI50 (OVCAR-3) [µM] | GI50 (A549) [µM] | GI50 (HeLa) [µM] | GI50 (U-87 MG) [µM] | GI50 (HepG2) [µM] | IC50 [1] [µM]
CN(c1cccc2c1CN(c1nc(Nc3cccc(C(F)(F)F)c3)ncc1C(F)(F)F)C2)S(C)(=O)=O | > 30 | > 30 | 5.3 | > 30 | > 30 | 
COc1cc(N2CCN(C(C)=O)CC2)ccc1Nc1ncc(C(F)(F)F)c(N2Cc3cccc(N(C)S(C)(=O)=O)c3C2)n1 | 1.6 | 3.3 | 1.3 | 4.7 | 3.8 | 
CN(c1cccc2c1CN(c1nc(Nc3ccc(N4CCOCC4)cc3)ncc1C(F)(F)F)C2)S(C)(=O)=O | 2.4 | 2.5 | 0.79 | 6.8 | 1.9 | 
COc1ccc(Nc2ncc(C(F)(F)F)c(N3Cc4cccc(N(C)S(C)(=O)=O)c4C3)n2)cc1C(F)(F)F | > 30 | > 30 | 14 | 29.4 | > 30 | > 20
CN(c1cccc2c1CN(c1nc(Nc3cc(C(F)(F)F)cc(C(F)(F)F)c3)ncc1C(F)(F)F)C2)S(C)(=O)=O | > 30 | > 30 | 9.2 | 16.8 | 10.3 | > 20
CN(c1cccc2c1CN(c1nc(Nc3ccc(C(F)(F)F)cc3)ncc1C(F)(F)F)C2)S(C)(=O)=O | > 30 | > 30 | > 30 | > 30 | > 30 | > 20
COc1cc(Nc2ncc(C(F)(F)F)c(N3Cc4cccc(N(C)S(C)(=O)=O)c4C3)n2)cc(OC)c1 | 0.63 | 24.8 | 7 | > 30 | 1.8 | 

Second part, the molecule after the results:

GI50 (OVCAR-3) [µM] | GI50 (A549) [µM] | GI50 (HeLa) [µM] | GI50 (U-87 MG) [µM] | GI50 (HepG2) [µM] | IC50 [1] [µM] | SMILES
> 30 | 7.3 | 16.5 | 6.2 | 25.6 | > 20 | COc1cc(Nc2ncc(C(F)(F)F)c(N3Cc4cccc(N(C)S(C)(=O)=O)c4C3)n2)c(OC)cc1Cl
> 30 | > 30 | 10.9 | > 30 | > 30 | > 20 | Cc1ccc(Nc2ncc(C(F)(F)F)c(N3Cc4cccc(N(C)S(C)(=O)=O)c4C3)n2)c(Cl)c1
> 30 | 12.1 | 6.3 | > 30 | 9.8 |  | CN(c1cccc2c1CN(c1nc(Nc3ccc4c(c3)OCO4)ncc1C(F)(F)F)C2)S(C)(=O)=O
> 30 | 20.7 | 10.6 | > 30 | 19.1 |  | Cc1ccc(Nc2ncc(C(F)(F)F)c(N3Cc4cccc(N(C)S(C)(=O)=O)c4C3)n2)c(C)c1

— ChEMBL document CHEMBL4325842, “Design, synthesis, and biological evaluation of novel aminopyrimidinylisoindolines as AXL kinase inhibitors” (Bioorg Med Chem Lett, 2018)
